We go through 29 molecules from ChEMBL document CHEMBL5104206, “Oleic amide derivatives as small molecule stimulators of the human proteasome's core particle” (RSC Med Chem, 2022).

Activity calls are given as the source filed them. No cut-off for these calls is given here.

In series [1] the target is T1, 20S proteasome (Homo sapiens) (UniProt P49721+P20618+P28074+P28062+P28065+P28072+P25786+P25787+P25788+P25789+P28066+P60900+O14818+Q8TAA3+P40306+A5LHX3+P49720+P28070+Q99436). The experiment in a line: Stimulation of human 20S proteasome assessed as increase in proteasome activity at 25 uM and measured upto 60 mins using FRET peptide as substrate by FRET assay relative to control. The series is classed as protein-complex assay. The settings on record: filed as activator. Put shortly:
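Purified 20S CP (5 nM) with 20 µM FRET peptide reporter in Tris-HCl (50 mM, pH 7.63), 2% DMSO, 25 µL. Controls were reporter alone and basal enzyme with DMSO, in triplicate. Read at 37 °C, ex 335/em 493 nm, every 2 min for 60 min. Rate taken as slope of linear portion.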

The next series deals with HEK-293T. Kind of series: Cytotoxicity against human HEK-293T cells assessed as reduction in cell viability at 6.25 to 25 uM incubated for 24 hrs by CellTiter Glo viability assay. It counts as toxicity, cell-based. The settings on record: dose 6.25-25 µM. The method in brief: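 HEK-293T seeded at 5000 cells/well, attached overnight, medium refreshed. Compound in DMSO added in triplicate, 1% final DMSO, 24 h. Plate equilibrated to room temperature 30 min before CellTiter-Glo reagent, shaken 10 min, signal stabilized 10 min. Luminescence read.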
(In general: ATP-based viability assays read luminescence as a measure of living cells.)

For series [2], the target named is T1, 20S proteasome (Homo sapiens). Kind of series: Activation of human 20S proteasome mediated degradation of alpha-synuclein assessed as amount of alpha-synuclein remaining at 25 uM and incubated for 2 hrs by Coomassie staining based SDS-PAGE analysis. It counts as protein-complex assay. The settings on record: filed as activator. Put shortly: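 Human 20S CP (5 nM final) with α-Syn monomer (400 ng) in Tris-HCl (50 mM, pH 7.6), 2% DMSO, 18 µL total, 2 h at 37 °C, triplicate. Mixed on ice before incubation. Stopped in SDS loading buffer at 95 °C 5 min. Run on 4–15% SDS-PAGE, Coomassie stained, band intensity normalized to α-Syn without 20S CP.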

In series [3] the target is T2, Proteasome Macropain subunit MB1 (Homo sapiens) (UniProt P28074).
T2 sequence (whole entry): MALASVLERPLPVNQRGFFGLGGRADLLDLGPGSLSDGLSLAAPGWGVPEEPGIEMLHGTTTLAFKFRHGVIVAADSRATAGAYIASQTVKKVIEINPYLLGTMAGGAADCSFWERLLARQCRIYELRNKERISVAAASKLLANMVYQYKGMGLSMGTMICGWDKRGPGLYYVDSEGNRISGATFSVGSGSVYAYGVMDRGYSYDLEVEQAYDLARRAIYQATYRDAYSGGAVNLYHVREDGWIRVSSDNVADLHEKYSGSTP
Kind of series: Stimulation of human 20S proteasome beta 5 subunit in human HEK-293T cells assessed as increase in proteasome activity at 6.25 to 25 uM preincubated for 2 hrs followed by Me4BodipyFL-Ahx3Leu3VS proteasome probe addition and measured after 1 hrs by SDS-PAGE analysis. It counts as cell-based. The settings on record: filed as activator, dose 6.25-25 µM. The method in brief:
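Treated 2 h in fresh medium, DMSO control 0.5%, then 1 µM Me4BodipyFL-Ahx3Leu3VS probe added. Cells lysed in M-PER with protease inhibitors. 50 µg protein run on 4–15% SDS-PAGE, in-gel fluorescence scanned at 488 nm. Band densities quantified, triplicate.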

On to `CCCCCCCC/C=C\CCCCCCCC(=O)NCc1ccccc1`, for which, in series [1], the Activity was determined as 208%.

Consider `CCCCCCCC/C=C\CCCCCCCC(=O)NCc1ccc(Cl)cc1`, for which the Activity in series [1] was 138%. `CCCCCCCC/C=C\CCCCCCCC(=O)NC1CCC1`: the Activity in series [1] was 202%.

Turning to `CCCCCCCC/C=C\CCCCCCCC(=O)NCCCCC`, in series [1], the Activity worked out at 124%.

On to `CCCCCCCC/C=C\CCCCCCCC(=O)Nc1ccc(O)cc1`, for which, in series [1], the Activity came out at 247%. Regarding `CCCCCCCC/C=C\CCCCCCCC(=O)NCc1ccc(C(C)(C)C)cc1`, in series [1], the Activity is 106%. The same measure, in the same setting: as for `CCCCCCCC/C=C\CCCCCCCC(=O)NCc1ccccc1C`, the figure is 107%. For `CCCCCCCC/C=C\CCCCCCCC(=O)NCc1ccc(C)cc1`, the Activity in series [1] was found to be 167%. With `CCCCCCCC/C=C\CCCCCCCC(=O)NC1CCCCCCC1`, the Activity in series [1] was determined as 148%.

Take `CCCCCCCC/C=C\CCCCCCCC(=O)Nc1ccccc1`: in series [1], the Activity stood at 159%. The same measure, in the same setting: the value for `CCCCCCCC/C=C\CCCCCCCC(=O)NC1CCCCCC1` was 136%; that for `CCCCCCCC/C=C\CCCCCCCC(=O)N[C@H](C)c1ccccc1` was 225%; that for `CCCCCCCC/C=C\CCCCCCCC(=O)NCCCC` was 138%.

Turning to `CCCCCCCC/C=C\CCCCCCCC(=O)Nc1ccc(Cl)cc1`, the Activity in series [1] worked out at 144%.

Regarding `CCCCCCCC/C=C\CCCCCCCC(=O)NCCC`, the Activity result in the series on HEK-293T was “Toxic”; in series [1], 154%. Moreover, the result in series [2] and in series [3] was Active. On to `CCCCCCCC/C=C\CCCCCCCC(=O)NCc1ccc(C(F)(F)F)cc1`, for which, in series [1], the Activity was determined as 92%. As to `CCCCCCCC/C=C\CCCCCCCC(=O)NCc1ccc(O)cc1`, the Activity entry is “Toxic” with HEK-293T and 361% in series [1]. Besides, the result in series [2] and in series [3] was Active. Turning to `CCCCCCCC/C=C\CCCCCCCC(=O)NC1CCCCC1`, the Activity in series [1] was determined as 204%. Still for that read-out and setting: the value for `CCCCCCCC/C=C\CCCCCCCC(=O)N[C@H]1CC[C@H](C)CC1` was 118%; that for `CCCCCCCC/C=C\CCCCCCCC(=O)NCc1cccc(C)c1` was 183%. Take `CCCCCCCC/C=C\CCCCCCCC(=O)Nc1ccc(C(C)(C)C)cc1`: in series [1], the Activity turned out to be 68%. In the case of `CCCCCCCC/C=C\CCCCCCCC(=O)Nc1ccc(C(C)=O)cc1`, the Activity entry is “Non-Toxic” in the series with HEK-293T and 241% in series [1]. The result in series [2] and in series [3] was Active. On to `CCCCCCCC/C=C\CCCCCCCC(=O)NCC(C)C`, for which the Activity in series [1] turned out to be 139%. Still for that read-out and setting: the value for `CCCCCCCC/C=C\CCCCCCCC(=O)N[C@@H](C)c1ccccc1` was 195%; that for `CCCCCCCC/C=C\CCCCCCCC(=O)Nc1ccc(Oc2ccccc2)cc1` was 145%. As for `CCCCC/C=C\C/C=C\C/C=C\C/C=C\CCCC(=O)Nc1ccc(O)cc1`, the figures for the Activity entry (with HEK-293T; in series [3] (DDE = dose-dependent effect); in series [1]) were “Toxic”, “Dde” and 219%, respectively. In series [2], the outcome was Active.

With `CCCCCCCC/C=C\CCCCCCCC(=O)NCc1ccc(OC)cc1`, the Activity in series [1] is 116%. On the same count and under the same terms, the value for `CCCCCCCC/C=C\CCCCCCCC(=O)NC1CCCC1` was 218%; that for `CCCCCCCC/C=C\CCCCCCCC(=O)NC` was 132%.
